Values after ≈ are worked out from the molar mass of the structure shown.
Assays:
Assay type in all cases: functional
[1] = test system: Radical scavenging activity; assay: Antioxidant activity of the compound assessed as DPPH free radical scavenging activity at 250 uM after 60 mins by spectrophotometric analysis relative to control
Procedure, shortened: (§1)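 DPPH• and sample stocks made in DMSO. DPPH• mixed with sample at several concentrations and brought to 4.0 mL in DMSO. Incubated 60 min at 25 °C in the dark, then absorbance read at 517 nm with solvent correction. Scavenging % = (A0−As)/A0×100 against a DPPH-only control. Ascorbic acid standard. Mean ± SD, n = 3.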

[2] = test system: Radical scavenging activity; assay: Antioxidant activity of the compound assessed as DPPH free radical scavenging activity at 125 uM after 60 mins by spectrophotometric analysis relative to control; procedure, shortened: as §1
[3] = test system: Radical scavenging activity; assay: Antioxidant activity of the compound assessed as DPPH free radical scavenging activity at 187.5 uM after 60 mins by spectrophotometric analysis relative to control; procedure, shortened: as §1
[4] = test system: Radical scavenging activity; assay: Antioxidant activity of the compound assessed as DPPH free radical scavenging activity at 62.5 uM after 60 mins by spectrophotometric analysis relative to control; procedure, shortened: as §1
[5] = test system: Staphylococcus aureus; assay: Antibacterial activity against Staphylococcus aureus ATCC 25923 assessed as growth inhibition after 3 to 4 days by serial plate dilution method
Procedure, shortened: (§2)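 Serial dilution in Mueller-Hinton broth adjusted to pH 5.0 with phosphate buffer. Standardized bacterial suspension inoculated, 16-18 h at 37 °C. Agar-well plates also used: compounds in DMSO added to punched wells, DMSO solvent control, triplicate plates held at 37 °C for 3–4 days. MIC taken as lowest concentration with no visible growth. Range tested 1.56–25 µg/mL. Ciprofloxacin standard.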

[6] = test system: Pseudomonas aeruginosa; assay: Antibacterial activity against Pseudomonas aeruginosa ATCC 27853 assessed as growth inhibition after 3 to 4 days by serial plate dilution method; procedure, shortened: as §2
[7] = test system: Klebsiella pneumoniae; assay: Antibacterial activity against Klebsiella pneumoniae assessed as growth inhibition after 3 to 4 days by serial plate dilution method; procedure, shortened: as §2
[8] = test system: Escherichia coli; assay: Antibacterial activity against Escherichia coli ATCC 25922 assessed as growth inhibition after 3 to 4 days by serial plate dilution method; procedure, shortened: as §2
[9] = test system: Aspergillus fumigatus; assay: Antifungal activity against Aspergillus fumigatus NCIM 902 assessed as growth inhibition after 3 to 4 days by serial plate dilution method
Procedure, shortened: (§3)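 Agar of peptone, D-glucose and agar at pH 5.7, lawned with saline spore suspension and dried 1 h at 37 °C. Compounds in DMSO added to punched wells, DMSO solvent control. Triplicate plates held at 37 °C for 3–4 days. […] Ciclopiroxolamine standard.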

[10] = test system: Aspergillus flavus; assay: Antifungal activity against Aspergillus flavus NCIM 524 assessed as growth inhibition after 3 to 4 days by serial plate dilution method; procedure, shortened: as §3
[11] = test system: Trichophyton mentagrophytes; assay: Antifungal activity against Trichophyton mentagrophytes assessed as growth inhibition after 3 to 4 days by serial plate dilution method; procedure, shortened: as §3
[12] = test system: Talaromyces marneffei; assay: Antifungal activity against Penicillium marneffei assessed as growth inhibition after 3 to 4 days by serial plate dilution method; procedure, shortened: as §3
[13] = test system: Radical scavenging activity; assay: Antioxidant activity of the compound assessed as DPPH free radical scavenging activity at 312.5 uM after 60 mins by spectrophotometric analysis relative to control; procedure, shortened: as §1

Row | Compound | inhibition [1] [%] | inhibition [2] [%] | inhibition [3] [%] | inhibition [4] [%] | MIC [5] [µg/mL] | MIC [6] [µg/mL] | MIC [7] [µg/mL] | MIC [8] [µg/mL] | MIC [9] [µg/mL] | MIC [10] [µg/mL] | MIC [11] [µg/mL] | MIC [12] [µg/mL] | inhibition [13] [%]
1 | S=c1n(CN2CCOCC2)nc(-c2cccs2)n1-c1ccccc1 | 87.2 | 68.4 | 79.2 | 59.1 | 12 (≈ 33.5 µM) | 6.25 (≈ 17.4 µM) | 6.25 (≈ 17.4 µM) | 6.25 (≈ 17.4 µM) | 3.12 (≈ 8.7 µM) | 1.56 (≈ 4.35 µM) | 1.56 (≈ 4.35 µM) | 3.12 (≈ 8.7 µM) | –
2 | C=CCn1c(-c2cccs2)nn(CN2CCN(c3ccccc3)CC2)c1=S | 84.1 | 64.4 | 75 | 54 | 6.25 (≈ 15.7 µM) | 12 (≈ 30.2 µM) | 6.25 (≈ 15.7 µM) | 12 (≈ 30.2 µM) | 6.25 (≈ 15.7 µM) | 3.12 (≈ 7.85 µM) | 3.12 (≈ 7.85 µM) | 6.25 (≈ 15.7 µM) | 91.6
3 | CCCN(CCC)Cn1nc(-c2cccs2)n(-c2ccccc2)c1=S | 81.4 | 62.6 | 72.1 | 52.1 | 6.25 (≈ 16.8 µM) | 12 (≈ 32.2 µM) | 6.25 (≈ 16.8 µM) | 12 (≈ 32.2 µM) | 12 (≈ 32.2 µM) | 6.25 (≈ 16.8 µM) | 6.25 (≈ 16.8 µM) | 12 (≈ 32.2 µM) | –
4 | C=CCn1c(-c2cccs2)nn(CN2CCOCC2)c1=S | 89.9 | 71.2 | 83.1 | 62.3 | 3.12 (≈ 9.68 µM) | 6.25 (≈ 19.4 µM) | 6.25 (≈ 19.4 µM) | 6.25 (≈ 19.4 µM) | 3.12 (≈ 9.68 µM) | 1.56 (≈ 4.84 µM) | 1.56 (≈ 4.84 µM) | 3.12 (≈ 9.68 µM) | 95
5 | O=C1O[C@H]([C@@H](O)CO)C(O)=C1O | 85.8 | 65 | 75.2 | 55.1 | – | – | – | – | – | – | – | – | 91.7
6 | CCn1c(-c2cccs2)nn(CN2CCN(c3ccccc3)CC2)c1=S | 82.5 | 63.1 | 72.7 | 52.2 | 6.25 (≈ 16.2 µM) | 12 (≈ 31.1 µM) | 6.25 (≈ 16.2 µM) | 12 (≈ 31.1 µM) | 6.25 (≈ 16.2 µM) | 3.12 (≈ 8.09 µM) | 3.12 (≈ 8.09 µM) | 6.25 (≈ 16.2 µM) | 90.2
7 | S=c1[nH]nc(-c2cccs2)n1-c1ccccc1 | 51.2 | 45.7 | 47.9 | 36.1 | 12 (≈ 46.3 µM) | 12 (≈ 46.3 µM) | 12 (≈ 46.3 µM) | 12 (≈ 46.3 µM) | 25 (≈ 96.4 µM) | 12 (≈ 46.3 µM) | 12 (≈ 46.3 µM) | 25 (≈ 96.4 µM) | 65.1
8 | CCn1c(-c2cccs2)nn(CN2CCN(Cc3ccccc3)CC2)c1=S | 83.1 | 63.2 | 74.5 | 53.5 | 6.25 (≈ 15.6 µM) | 12 (≈ 30 µM) | 6.25 (≈ 15.6 µM) | 12 (≈ 30 µM) | 6.25 (≈ 15.6 µM) | 3.12 (≈ 7.81 µM) | 3.12 (≈ 7.81 µM) | 6.25 (≈ 15.6 µM) | 90.9
9 | Cc1cc(C2CCCCC2)n(O)c(=O)c1.NCCO [CICLOPIROX OLAMINE] | – | – | – | – | – | – | – | – | 6.25 | 3.12 | 3.12 | 6.25 | –
10 | CCn1c(-c2cccs2)nn(CN2CCC(C)CC2)c1=S | 67.6 | 52.5 | 65.2 | 49.2 | 1.56 (≈ 4.84 µM) | 3.12 (≈ 9.67 µM) | 3.12 (≈ 9.67 µM) | 3.12 (≈ 9.67 µM) | 12 (≈ 37.2 µM) | 6.25 (≈ 19.4 µM) | 6.25 (≈ 19.4 µM) | 12 (≈ 37.2 µM) | 71.3
11 | CCn1c(-c2cccs2)nn(CN2CCN(c3cccc(C(F)(F)F)c3)CC2)c1=S | 80.2 | 61.1 | 71.3 | 52 | 1.56 (≈ 3.44 µM) | 3.12 (≈ 6.88 µM) | 3.12 (≈ 6.88 µM) | 3.12 (≈ 6.88 µM) | 6.25 (≈ 13.8 µM) | 3.12 (≈ 6.88 µM) | 3.12 (≈ 6.88 µM) | 6.25 (≈ 13.8 µM) | 81.6
12 | CCn1c(-c2cccs2)n[nH]c1=S | 53.3 | 47.1 | 49.6 | 36.4 | 12 (≈ 56.8 µM) | 12 (≈ 56.8 µM) | 12 (≈ 56.8 µM) | 12 (≈ 56.8 µM) | 25 (≈ 118 µM) | 12 (≈ 56.8 µM) | 12 (≈ 56.8 µM) | 25 (≈ 118 µM) | 62.1
13 | CC1CCN(Cn2nc(-c3cccs3)n(-c3ccccc3)c2=S)CC1 | 66.9 | 51.1 | 61.1 | 44.7 | 1.56 (≈ 4.21 µM) | 3.12 (≈ 8.42 µM) | 3.12 (≈ 8.42 µM) | 3.12 (≈ 8.42 µM) | 12 (≈ 32.4 µM) | 6.25 (≈ 16.9 µM) | 6.25 (≈ 16.9 µM) | 12 (≈ 32.4 µM) | –
14 | C=CCn1c(-c2cccs2)nn(CN2CCC(C)CC2)c1=S | 69.7 | 53.5 | 68.1 | 50.1 | 1.56 (≈ 4.66 µM) | 3.12 (≈ 9.33 µM) | 3.12 (≈ 9.33 µM) | 3.12 (≈ 9.33 µM) | 12 (≈ 35.9 µM) | 6.25 (≈ 18.7 µM) | 6.25 (≈ 18.7 µM) | 12 (≈ 35.9 µM) | 72.4
15 | CCn1c(-c2cccs2)nn(CN2CCOCC2)c1=S | 88.6 | 69.8 | 82.8 | 60.4 | 3.12 (≈ 10 µM) | 6.25 (≈ 20.1 µM) | 6.25 (≈ 20.1 µM) | 6.25 (≈ 20.1 µM) | 3.12 (≈ 10 µM) | 1.56 (≈ 5.02 µM) | 1.56 (≈ 5.02 µM) | 3.12 (≈ 10 µM) | 93.6
16 | C=CCn1c(-c2cccs2)n[nH]c1=S | 55.5 | 45.2 | 47.4 | 40.7 | 25 (≈ 112 µM) | 12 (≈ 53.7 µM) | 25 (≈ 112 µM) | 12 (≈ 53.7 µM) | 25 (≈ 112 µM) | 12 (≈ 53.7 µM) | 12 (≈ 53.7 µM) | 25 (≈ 112 µM) | 68.8
17 | O=C(O)c1cn(C2CC2)c2cc(N3CCNCC3)c(F)cc2c1=O [CIPROFLOXACIN] | – | – | – | – | 3.12 (≈ 9.42 µM) | – | 6.25 (≈ 18.9 µM) | – | – | – | – | – | –

Reference: ChEMBL document CHEMBL2375229, “Synthesis and biological activities of some novel aminomethyl derivatives of 4-substituted-5-(2-thienyl)-2,4-dihydro-3H-1,2,4-triazole-3-thiones” (2013)
